Data taken from ChEMBL document CHEMBL4270668, “Design, Synthesis, Molecular Dynamics Simulation, and Functional Evaluation of a Novel Series of 26RFa Peptide Analogues Containing a Mono- or Polyalkyl Guanidino Arginine Derivative” (J Med Chem, 2018).
The source made the active and inactive calls. The rule behind the calls is not given here. Starred links: 1 amine or outer side, 2 acyl side, 3 side chain; linkers in the order of their positions; H or OH if unused. Non-standard residues stand in square brackets, D forms with d. Residues, ends and D or L forms follow the SMILES beside them. X1 = C/N=C(\NCCC[C@H](N[*:1])C(=O)[*:2])N(C)C; Arg(Me2a) = CN(C)C(=N)NCCC[C@H](N)C(=O)O; Arg(Me) = CNC(=N)NCCC[C@H](N)C(=O)O

Columns and labels:
[1] = biological target: T1, Pyroglutamylated RF-amide peptide receptor (Homo sapiens, UniProt Q96P65); assay: Agonist activity at human QRFPR expressed in CHO cells co-expressing Galpha16 assessed as increase Ca2+ mobilization after 3 mins by Fluo-4 AM-based scanning fluorometery; type: functional, cell-based
T1 sequence (Q96P65 whole entry): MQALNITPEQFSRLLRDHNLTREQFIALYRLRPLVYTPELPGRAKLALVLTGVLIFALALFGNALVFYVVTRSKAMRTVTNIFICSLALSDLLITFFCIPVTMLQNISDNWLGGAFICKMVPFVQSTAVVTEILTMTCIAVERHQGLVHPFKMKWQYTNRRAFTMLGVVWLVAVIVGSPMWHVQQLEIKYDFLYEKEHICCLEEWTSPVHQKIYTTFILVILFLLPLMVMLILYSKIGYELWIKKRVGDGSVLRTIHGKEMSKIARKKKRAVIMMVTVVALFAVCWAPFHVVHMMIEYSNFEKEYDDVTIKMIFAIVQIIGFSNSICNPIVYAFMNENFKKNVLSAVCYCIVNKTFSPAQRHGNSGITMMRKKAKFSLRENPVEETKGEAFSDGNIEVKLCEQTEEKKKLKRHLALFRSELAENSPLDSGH
Method in brief: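 CHO-Gα16 cells stably expressing human QRFPR, seeded at 40,000 cells/well 24 h ahead. Loaded 1 h with 2 µM Fluo-4 AM plus 0.01% pluronic acid, washed, then 30 min in HBSS with 2.5 mM probenecid and 5 mM HEPES. Compounds added at final 10^-11 to 10^-5 M; fluorescence recorded 3 min on a scanning fluorometer. EC50 from sigmoidal variable-slope fits, ≥3 experiments in triplicate.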

[2] = biological target: T2, Pyroglutamylated RF-amide peptide receptor (Homo sapiens) (UniProt Q96P65); assay: Antagonist activity at human QRFPR expressed in CHO cells co-expressing Galpha16 assessed as inhibition of 26RFa-induced Ca2+ mobilization at 100 uM preincubated for 15 mins followed by agonist addition measured after 3 mins by Fluo-4 AM-based scanning fluorometery relative to 26RFa (20 to 26 residues); type: functional, cell-based
T2 sequence (whole entry): T1 sequence (Q96P65 whole entry)
Method in brief: (§1)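 CHO-Gα16-hQRFPR cells loaded 1 h with 2 µM Fluo-4 AM, then incubated 15 min with graded compound. A 10^-7 M final 26RFa pulse was given during recording. Background subtracted, baseline normalized to 100%, peak fluorescence taken per concentration. IC50 from sigmoidal variable-slope fits, ≥3 experiments in triplicate. Maximal effect at 10^-4 M expressed as % inhibition of the 26RFa (10^-7 M) response.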

[3] = biological target: T1, Pyroglutamylated RF-amide peptide receptor; assay: Antagonist activity at human QRFPR expressed in CHO cells co-expressing Galpha16 assessed as inhibition of 26RFa-induced Ca2+ mobilization preincubated for 15 mins followed by agonist addition measured after 3 mins by Fluo-4 AM-based scanning fluorometery; type: functional, cell-based; method in brief: as §1
Mus musculus [4] = assay: Induction of insulin-induced hypoglycemia in C57Bl/6J mouse at 148 ug/kg, ip measured up to 90 mins post insulin injection by insulin tolerance test; type: functional, organism-based
Method in brief: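 Mice fasted 6 h with water available, then given i.p. human insulin 0.75 U/kg together with peptide 148 µg/kg (equimolar to 26RFa) or vehicle. Tail-vein plasma glucose read by glucometer at 0, 15, 30, 60 and 90 min. At least eight animals per group; two-way ANOVA with Tukey post-test.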

Mus musculus [5] = assay: Induction of insulin-induced hypoglycemia in C57Bl/6J mouse at 148 ug/kg, ip measured after 90 mins post insulin injection by insulin tolerance test; type: functional, organism-based; details: 741 ug/kg, in the assay text read “741 ug/kg” for “148 ug/kg”
[6] = biological target: T2, Pyroglutamylated RF-amide peptide receptor (Homo sapiens); assay: Antagonist activity at human QRFPR expressed in CHO cells co-expressing Galpha16 assessed as inhibition of 26RFa-induced Ca2+ mobilization at 10 uM preincubated for 30 mins followed by agonist addition measured after 3 mins by Fluo-4 AM-based scanning fluorometery; type: functional, cell-based
Method in brief: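 One-dose screen in CHO-Gα16 cells stably expressing human QRFPR, Fluo-4 AM loaded. Cells incubated 30 min with analogue at 10^-5 M, then challenged with 26RFa at 10^-7 M during fluorescence recording. Response normalized to 26RFa alone in HBSS.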

Mus musculus [7] = assay: Induction of insulin-induced hypoglycemia in C57Bl/6J mouse at 500 ug/kg, ip measured up to 90 mins post insulin injection by insulin tolerance test; type: functional, organism-based
Method in brief: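 Mice fasted 6 h, then given i.p. insulin 0.75 U/kg with 26RFa 500 µg/kg, or phosphate buffer as vehicle. Tail-vein plasma glucose measured by glucometer at 0, 15, 30, 60 and 90 min. n = 8 per group; two-way ANOVA with Tukey post-test.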

Compound | EC50 [1] | Imax [2] | IC50 [3] | Activity (Mus musculus [4]) | Activity (Mus musculus [5]) | inhibition [6] | Activity (Mus musculus [7])
CN(C)C(=N)NCCC[C@H](NC(=O)[C@H](Cc1ccccc1)NC(=O)[C@H](CO)NC(=O)[C@H](Cc1ccccc1)NC(=O)CNC(=O)CN)C(=O)N[C@@H](Cc1ccccc1)C(N)=O (H-GGFSF[Arg(Me2a)]F-NH2) | > 100 µM | 80% | 6.06 µM | – | – | – | –
CNC(=N)NCCC[C@H](NC(=O)[C@H](Cc1ccccc1)NC(=O)[C@H](CO)NC(=O)[C@H](Cc1ccccc1)NC(=O)CNC(=O)CN)C(=O)N[C@@H](Cc1ccccc1)C(N)=O (H-GGFSF[Arg(Me)]F-NH2) | 0.0664 µM | – | – | inactive | Active | – | –
C/N=C(\NCCC[C@H](NC(=O)[C@H](Cc1ccccc1)NC(=O)[C@H](CO)NC(=O)[C@H](Cc1ccccc1)NC(=O)CNC(=O)CN)C(=O)N[C@@H](Cc1ccccc1)C(N)=O)N(C)C (H-GGFSF[X1]F-NH2) | > 100 µM | 87.5% | 8.25 µM | – | – | 47% | –
H-VGTALGSLAEELNGYNRKKGGFSFRF-NH2 | 0.046 µM | – | – | – | – | – | Active
